Active and inactive are the calls of the source. The rule behind the calls is not given here.
What was measured:
[1] = Induction of preadipocyte differentiation into matured adipocyte in mouse ST-13 cells at 20 uM incubated for 2 to 8 days followed by compound wash out measured on day 12 by oil red O staining based phase contrast microscopy relative to control; format: functional
Method in brief: (§1)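 Mouse ST-13 preadipocytes were seeded on day 1 at 1 × 10^4 cells/mL in DME/F-12 with 10% FBS and penicillin/streptomycin, at 37 °C under 5% CO2. Medium containing compound, or 20 nM rosiglitazone as positive control, was renewed on days 2, 5 and 8. On day 12 cells were formalin-fixed, rinsed in 60% 2-propanol, stained with 0.24% Oil Red O and imaged by phase-contrast microscopy at 100×.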

[2] = Induction of preadipocyte differentiation into matured adipocyte in mouse ST-13 cells at 40 uM incubated for 2 to 8 days followed by compound wash out measured on day 12 by oil red O staining based phase contrast microscopy relative to control; format: functional; method in brief: as §1
[3] = test system: Escherichia coli; assay: Antibacterial activity against Escherichia coli at 25 ug/ml; format: functional, organism-based
[4] = test system: Micrococcus luteus; assay: Antibacterial activity against Micrococcus luteus at 25 ug/ml; format: functional, organism-based
[5] = test system: Candida albicans; assay: […] activity against Candida albicans at 25 ug/ml; format: functional, organism-based

For `CC1=C(C[C@H](O)CC/C=C/C=C/[C@@H](C)[C@@H](O)/C(C)=C/[C@@H](C)O)OC(C)(O)C1=O` (stereo partly specified), the Activity [1] was 9%.
For `CCCCC(=O)[C@H](C)/C=C(\C)[C@H](O)[C@H](C)/C=C/C=C/CC[C@@H](O)CC1=C(C)C(=O)C(C)(O)O1` (stereo partly specified), the Activity [1] was 45%, the Activity [2] was 73% and the Activity [3] was “inactive”. The Activity [4] was “inactive” and the Activity [5] was “inactive”.
In the case of `CCCCC(=O)O[C@H](C)/C=C(\C)[C@H](O)[C@H](C)/C=C/C=C/CC[C@@H](O)CC1=C(C)C(=O)C(C)(O)O1` (stereo partly specified), the Activity [1] is reported as 22%, the Activity [2] is reported as 33% and the Activity [3] is reported as “inactive”. The Activity [4] was “inactive” and the Activity [5] was “inactive”.
